Compounds with a hit are over-represented: about 2% of the library has one in this group of screens.
CXCR6 block: CXCR6 receptor inhibitors, primary screen, cell-based, beta-arrestin, luminescence, CHO-K1 PathHunter, 1536-well. C-X-C chemokine receptor type 6 (Homo sapiens), O00574. inhibition, % at 20 µM. 0.36% of 360,000 active. AID 602244, 2012; in the data active = inhibition above about 34%, passing the limit was not always enough;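 note: antagonist mode with CXCL16 agonist at 10 nM final; 0% = 10 nM CXCL16 with DMSO and 100% = unstimulated wells without agonist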
APJ antagonist: antagonists of human apelin receptor APJ, primary screen, CHO-K1 cells, beta-arrestin complementation, luminescence | P35414 | inhibition, % at 20 µM | 0.32% of 330,000 active;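 active = inhibition above about 40% at 20 µM, limit read from the data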;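 note: cells challenged with 10 nM apelin-13 agonist together with compound; plate controls were apelin-13 plus DMSO wells for no effect and DMSO wells lacking apelin-13 for full effect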
Target sequence (P35414 whole entry, looked up): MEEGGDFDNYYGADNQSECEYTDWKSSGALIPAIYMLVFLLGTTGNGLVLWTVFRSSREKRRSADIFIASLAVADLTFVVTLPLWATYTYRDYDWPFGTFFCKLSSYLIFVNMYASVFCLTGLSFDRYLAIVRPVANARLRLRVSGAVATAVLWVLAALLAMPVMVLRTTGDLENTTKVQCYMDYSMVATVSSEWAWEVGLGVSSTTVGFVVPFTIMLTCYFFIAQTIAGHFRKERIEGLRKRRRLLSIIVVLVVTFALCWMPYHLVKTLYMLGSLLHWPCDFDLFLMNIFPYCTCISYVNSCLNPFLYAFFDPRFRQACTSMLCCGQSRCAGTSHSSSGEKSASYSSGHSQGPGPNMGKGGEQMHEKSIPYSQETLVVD
CCR6 antagonist: CCR6 receptor antagonists, primary screen, cell-based, CHO-K1, luminescence, beta-arrestin, uHTS | CHO-K1 CCR6 PathHunter beta-arrestin, CCL20-stimulated | inhibition, % at 20 µM | 0.49% of 340,000 active | AID 493098, 2011;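 active = compounds whose inhibition of the agonist-driven luminescence signal at 20 µM reaches about 50%, limit read from the data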;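 note: cells stimulated with CCL20 at 14 nM final; plate controls were DMSO with CCL20 for no effect and DMSO without agonist for full effect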
EBI2 antag: EBI2 receptor antagonists, beta-arrestin recruitment, primary screen, cell-based, luminescence, 7a,25-OHC stimulation, uHTS; inhibition, % at 5 µM; AID 651636, 2012; G-protein coupled receptor 183 (Homo sapiens), P32249; 0.81% of 360,000 active; 7a,25-OHC stimulated; in the data active = inhibition above about 38%;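 note: enzyme fragment complementation signal reports receptor beta-arrestin coupling in cells; 0% = agonist plus DMSO wells and 100% = wells without agonist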
APJ ag: agonists of human apelin receptor APJ, primary screen, CHO-K1 cells, PathHunter beta-arrestin, luminescence. P35414. AID 2520, 2010. 0.11% of 330,000 active. 0% DMSO wells, 100% apelin. activation, % at 20 µM;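 active = activation more than six SD over the plate average, tested at 20 µM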;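 note: 0% = DMSO alone and 100% = apelin-13 at 10 nM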
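Test system – PathHunter CHO-K1 APJ (AGTRL-1) beta-arrestin reporter cells · Input – 1000 cells/well · Compound – single test compound dose, 20 µM final, 1% DMSO · Times – compound stimulation 90 min at 25 °C, detection 60 min · Technique – beta-gal luminescence · Read-out basis – APJ–arrestin association signal · Control set – negative DMSO alone, positive Apelin-13 at 10 nM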
FXN GAA850 act: FXN promoter activators, primary screen, cell-based, luciferase luminescence, HEK293 lucGAA850; 0.56% of 360,000 active; activation, % at 6 µM; HEK293 lucGAA850 FXN promoter luciferase reporter, 24 h; percent of 10 µM SAHA response;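 active = activation above the average of all compounds screened plus 3 SD, cutoff fixed separately per campaign, cut at about 7.5% in these data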;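 note: 0% = DMSO wells and 100% = 10 µM SAHA wells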
EBI2 antag conf: EBI2 antagonist hit retest, beta-arrestin, confirmation, cell-based, single concentration, luminescence, 7a,25-OHC stimulation; 29% of 2,400 active; shares compounds with EBI2 antag; 7a,25-OHC antagonism; AID 651997, 2013; inhibition, % at 5 µM;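 active = inhibition of at least 50%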
EBI2 agonist: EBI2 agonist activity of antagonist hits, confirmation, counter-screen for EBI2 antagonist project, cell-based, single concentration, agonist mode, luminescence; shares compounds with EBI2 antag; 2,400 tested, under 10 active; activation, % at 5 µM; AID 652000, 2013; EBI2-expressing cells, 60 min; 0% vehicle, 100% 7α,25-dihydroxycholesterol control;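 active = activation of at least 50%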
bGal counter: E. coli beta-galactosidase enzyme inhibition, confirmation, counter-screen for EBI2 antagonist project, biochemical, luminescence, single concentration | inhibition, % at 5 µM | purified beta-galactosidase, luminescent Galacton Star, 15 min | 1% of 2,400 active | shares compounds with EBI2 antag;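 active = replicate-average signal at least 3 plate SD below neutral wells, shown as high inhibition, flagging enzyme-inhibiting false positives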;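 note: 0% = DMSO wells with enzyme and 100% = wells lacking enzyme; higher means stronger loss of beta-gal luminescence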
* = called active by the depositor; . = not tested or not shown.

SMILES	CXCR6 block	APJ antagonist	CCR6 antagonist	EBI2 antag	APJ ag	FXN GAA850 act	EBI2 antag conf	EBI2 agonist	bGal counter
COc1ccc(-c2nnn(CC(=O)N(Cc3ccc(F)cc3)C(C(=O)NC3CCCC3)c3ccc(F)cc3)n2)cc1 (centres undefined)	8	15	4	9	-1	-5	.	.	.
COC(=O)CSc1nc(N)c(C#N)c(-c2ccc(O)cc2)c1C#N	-6	-15	22	-1	-2	4	.	.	.
CCN1CCN(C(=O)/C=C/c2ccc(C)cc2)CC1	4	-9	4	95*	-9	2	84*	2	5
CCOc1ccc(NC(=S)Nc2ccc(OC)cc2)cc1	3	-7	-3	75*	-2	0	63*	-1	-15
CSc1ccc(CN2CCC2(C)C(=O)NC2CCN(Cc3ccccc3)CC2)cc1 (centres undefined)	-3	.	.	0	.	-1	.	.	.
Cc1ccc(CNC(=O)C2CCN(S(=O)(=O)c3ccc4c(c3)CC(C)N4C(=O)C3CC3)CC2)cc1 (centres undefined)	-7	-9	9	79*	22	0	45	1	3
COC(=O)/C=C1\C(=O)N(c2nc3ccccc3s2)C(=S)N1c1ccc(F)cc1	4	-8	-6	89*	1	1	90*	1	1
NS(=O)(=O)c1ccc(CCNc2ccn3nc(-c4ccccc4)cc3n2)cc1	-4	.	.	10	.	-2	.	.	.
Cc1ccc(-c2cc3nc(-c4ccccc4)cc(NCCCO)n3n2)cc1	6	.	.	47*	.	1	35	0	-10
CC1CC(C)(C)Nc2ccc(OC(=O)c3ccco3)cc21 (centres undefined)	5	-45	16	-28	0	5	.	.	.
O=C(c1cc2ccccc2o1)N1CCN(S(=O)(=O)c2ccccc2)CC1	4	12	14	75*	-2	-1	41	1	6
Cc1cc2nc(-c3ccc(SCc4ccc(C(=O)O)cc4)nc3)[nH]c2cc1C	-15	.	-30	-2	.	3	.	.	.
Nc1nc(CSC(=S)N2CCOCC2)nc(Nc2ccc(F)cc2)n1	-12	-22	4	6	-1	6	.	.	.
CC(=NCCc1c(C)[nH]c2ccc(OCc3ccccc3)cc12)C1=C(O)CC(c2ccccc2)CC1=O (centres undefined)	9	7	8	46*	0	-1	25	0	5
CCOC(=O)C1=CCN(S(=O)(=O)c2ccccc2C)C1c1cccc(Cl)c1 (centres undefined)	.	.	.	61*	.	.	44	-1	-12
COc1ccc(C(=O)C(=O)N2CCC(c3ccccc3)CC2)cn1	.	.	.	43*	.	.	23	1	6
COc1ccc(-c2nc3cc(C)c(Br)c(C)n3c2Cc2ccsc2)cc1OC	3	.	.	7	.	.	.	.	.
CCCC(=O)n1nc(-c2ccccc2)nc1SC	-8	0	-8	43*	-8	0	24	1	7
O=C(Nc1ccccc1)N1CCC(c2nc(-c3ccc(S(=O)(=O)N4CCOCC4)cc3)no2)CC1	-1	16	0	45*	-4	-5	27	0	11
CCCCn1nnnc1C(c1cccc2ccccc12)N1CCN(C/C=C/c2ccccc2)CC1 (centres undefined)	19	.	.	44*	.	.	30	0	4
CC(C)c1cc(C(=O)Nc2cc(Cl)ccc2O)no1	5	-50	10	8	2	7	.	.	.
O=C1/C(=C\c2ccc(Cl)cc2)CCC1CNc1ccc(Cl)cc1 (centres undefined)	3	.	17	47*	.	7	11	1	8
CCOc1cc(/C=C2/SC(=Nc3ccccc3)N(Cc3cccnc3)C2=O)ccc1OCC#N	4	13	18	48*	-3	5	33	0	5
CCCCC[C@@H](C)N1C[C@@H](COCc2ccccc2)Oc2cc(N3CC[C@@H](N(C)C)C3)ccc2S1(=O)=O	13	.	.	9	.	.	.	.	.
CC(=O)Nc1ccc(S(=O)(=O)NCCC(=O)NCc2ccco2)cc1	-7	.	.	-4	.	-1	.	.	.
SMILES	CXCR6 block	APJ antagonist	CCR6 antagonist	EBI2 antag	APJ ag	FXN GAA850 act	EBI2 antag conf	EBI2 agonist	bGal counter
Cc1ccc(CNC(=O)c2cc3c(s2)CN(Cc2ccccc2)C3)cc1	2	6	10	66*	-5	2	35	1	6
O=c1c(O)c(-c2ccccc2)oc2cc(O)ccc12	-4	.	.	1	.	1	.	.	.
CN(C)C1=NCCN1CCC1CCCC1	-4	12	-9	0	6	0	.	.	.
CC(Oc1ccc(Br)cc1)C(=O)Nc1ccc(N2CCOCC2)cc1N1CCOCC1 (centres undefined)	6	3	22	28	-4	-2	.	.	.
O=C1C=CC(=O)N1c1ccc2c(c1)Cc1cc(F)ccc1-2	-6	.	2	6	.	-1	.	.	.
COc1cc(O)c(C(=O)CC(=O)c2ccncc2)c(OC)c1	-6	.	-3	-5	.	0	.	.	.
Cc1ccc(-c2cnc(-c3ccccc3C(=O)O)o2)cc1	5	14	11	-1	-1	2	.	.	.
COc1ccc(OCC(=O)N2CCN(C(=O)c3ccc(F)cc3)CC2)cc1	8	8	7	79*	0	2	65*	1	5
CCOC(=O)C1CCN(C(=O)/C=C/c2ccccc2)CC1	7	-3	22	65*	-5	3	51*	-2	-9
COc1ccc(-c2cc(C(=O)N3CCN(C(=O)c4ccco4)CC3)[nH]n2)cc1	1	7	-12	33	-5	-1	.	.	.
Cc1ccc(S(=O)(=O)N2CC(O)C[C@H]2C(=O)OCC(=O)N2CCN(c3ccc(F)cc3)CC2)cc1C (some centres undefined)	1	.	5	-2	.	0	.	.	.
N#Cc1csc(CCNC(=O)c2ccccc2)n1	-4	.	.	-5	.	0	.	.	.
Cn1c(CC(=O)Nc2ccccc2F)nnc1SCC(=O)N1CCOCC1	-1	-1	4	-10	-7	3	.	.	.
CC1(c2nnc(-c3ccc(F)cc3)o2)CC(c2c(Cl)cccc2Cl)=NO1 (centres undefined)	0	13	12	50*	-4	2	49	0	4
O=C(NCc1ccc(F)cc1)c1ccc(S(=O)(=O)N2CCCCC2)cc1	-3	30	14	12	-3	0	.	.	.
